Measurements: PubChem BioAssay AID652185 (Vanderbilt Specialized Chemistry Center, 2013)
Activity calls are given as the source filed them. No rule for the calls is given here.

Biological target: Metabotropic glutamate receptor 2 (Rattus norvegicus) (UniProt P31421)
Test: mGlu2 glutamate EC50 shift by compounds – cell-based, HEK293A, Galpha15, calcium mobilization, selectivity assay for mGlu5 silent allosteric modulators, profiling panel (AID 652185)
Conditions: HEK293A rmGlu2+Galpha15, Fluo4 calcium mobilization, glutamate CRC
Outline: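 material = rat mGlu2 plus Galpha15 in HEK293A cells | medium = HEPES-buffered HBSS with probenecid, pH 7.4 | technique = Fluo4-AM (1 µM) calcium-dependent fluorescence | also added = glutamate, 10 nM–1 mM, 9 concentrations | doses = single compound dose of 10 µM, 1% DMSO final | incubation = 60 min 37 °C dye load, compound 60 s pre-glutamate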

Metabotropic glutamate receptor 2 (Rattus norvegicus), sequence (P31421 whole entry, looked up): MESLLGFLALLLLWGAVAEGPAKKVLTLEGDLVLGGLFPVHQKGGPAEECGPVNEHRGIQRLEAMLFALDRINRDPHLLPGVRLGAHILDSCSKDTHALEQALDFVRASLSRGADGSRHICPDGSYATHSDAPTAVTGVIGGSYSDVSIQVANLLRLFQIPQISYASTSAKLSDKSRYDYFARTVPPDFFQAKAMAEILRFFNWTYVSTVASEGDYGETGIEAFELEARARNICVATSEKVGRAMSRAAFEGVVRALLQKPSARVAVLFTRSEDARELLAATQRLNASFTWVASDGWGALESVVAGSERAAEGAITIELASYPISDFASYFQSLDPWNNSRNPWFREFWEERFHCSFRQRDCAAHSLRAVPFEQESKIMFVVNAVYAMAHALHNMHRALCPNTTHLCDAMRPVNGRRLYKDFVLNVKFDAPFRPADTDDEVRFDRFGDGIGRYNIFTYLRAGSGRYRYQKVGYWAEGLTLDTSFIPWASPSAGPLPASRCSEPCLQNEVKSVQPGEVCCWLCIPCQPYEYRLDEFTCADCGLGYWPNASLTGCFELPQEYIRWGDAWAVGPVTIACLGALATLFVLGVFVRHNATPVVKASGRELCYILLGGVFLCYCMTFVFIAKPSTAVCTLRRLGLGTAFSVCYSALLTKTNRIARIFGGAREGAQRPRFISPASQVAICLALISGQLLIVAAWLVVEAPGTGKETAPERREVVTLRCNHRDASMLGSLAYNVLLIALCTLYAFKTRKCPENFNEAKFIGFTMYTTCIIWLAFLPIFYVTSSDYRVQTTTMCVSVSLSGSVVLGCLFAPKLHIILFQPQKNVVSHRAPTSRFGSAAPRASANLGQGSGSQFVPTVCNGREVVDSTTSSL

O=C(c1ccc(C#Cc2cccc(F)c2)cn1)N1CC2CC2C1 (stereo unspecified)
glutamate EC50 in presence of 10 uM compound (no shift = inactive): inactive
